KDM4C inh = inhibitors of human demethylase GASC-1 KDM4C | Q9H3R0 | GST-KDM4C 2-372, H3K9me3 peptide, LANCE TR-FRET | inhibition, % at 12.5 µM | 96,000 tested, 0.15% active;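 active = mean replicate inhibition above about 25%, with at least 55% of replicates also reaching it, limit read from the data, passing the limit was not always enough; inconclusive = only one of those two conditions met; inactive = neither condition met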
Target sequence (Q9H3R0 2-372 limits assumed): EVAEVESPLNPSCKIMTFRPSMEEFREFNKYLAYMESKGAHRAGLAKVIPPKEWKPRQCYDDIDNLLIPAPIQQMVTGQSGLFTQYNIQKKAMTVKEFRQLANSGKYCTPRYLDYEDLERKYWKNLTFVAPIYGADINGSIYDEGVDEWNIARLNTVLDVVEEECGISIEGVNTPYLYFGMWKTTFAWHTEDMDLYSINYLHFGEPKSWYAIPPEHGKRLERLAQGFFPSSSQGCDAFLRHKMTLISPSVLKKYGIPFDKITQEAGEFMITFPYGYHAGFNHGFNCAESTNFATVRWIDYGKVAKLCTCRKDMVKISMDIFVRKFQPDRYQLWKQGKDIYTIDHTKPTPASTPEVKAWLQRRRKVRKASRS
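Test system: N-terminal GST-fused human GASC-1 (KDM4C) fragment, residues 2-372; quantity: GASC-1 enzyme at 10 nM final in reaction; dosing: single dose; schedule: 30 min demethylation and 1 h detection at room temperature; signal: LANCE TR-FRET, excitation 340 nm, emissions 618 and 671 nm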
T cruzi growth-1 = inhibitors of T. cruzi proliferation; T. cruzi beta-gal in NIH3T3, GalScreen luminescence, 90 h; 77,000 tested, 5.9% active; inhibition, % at 8.34 µM;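 active = mean inhibition above about 93%, with at least 55% of replicates each passing it, limit read from the data, passing the limit was not always enough; inconclusive = only one of those two conditions holds; inactive = neither condition holds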
Pf Dd2 growth = P. falciparum Dd2 growth inhibition; SYBR Green, 72 h; active compounds read low; activity change, % at 10 µM; 94,000 tested, 2.3% active; in the data active = activity change below about -80%; inconclusive = no clear call, values can overlap the other calls
IDH1 mut inh = IDH1 R132H (human) inhibition; inhibition, % at 10 µM; O75874; AID 624101; 70,000 tested, 0.18% active; IDH1 R132H reductase, diaphorase/resazurin fluorescence, 60 min; in the data active = inhibition above about 34%; inconclusive = no clear call, values can overlap the other calls; inactive = below about 11%;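 also: 0% = DMSO and 100% = no enzyme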
T cruzi growth-2 = blocks T. cruzi growth in NIH3T3 host cells. shares compounds with T cruzi growth-1. T. cruzi beta-gal in NIH3T3, GalScreen luminescence, 90 h. inhibition, % at 8.35 µM. 5,600 tested, 72% active. AID 651739;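 active = mean replicate inhibition above about 95% and at least 55% of replicates individually reaching it, limit read from the data; inconclusive = only one of the two criteria is met; inactive = neither criterion is met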
T cruzi growth-3 = Trypanosoma cruzi proliferation inhibition. shares compounds with T cruzi growth-1. T. cruzi beta-gal in NIH3T3, GalScreen luminescence, 90 h. inhibition, % at 2.09 µM. 5,600 tested, 21% active. AID 651740;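 active = mean inhibition above about 95%, with at least 55% of replicates also reaching it, limit read from the data; inconclusive = meets just one of the two conditions; inactive = meets neither condition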;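 also: plate controls were neutral control median for no effect and positive control median for full effect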
NIH3T3 tox = NIH/3T3 (mouse) viability loss | shares compounds with T cruzi growth-1 | NIH/3T3 viability, CellTiter-Glo ATP luminescence, 90 h | cytotoxicity (signal decrease), % at 8.35 µM | 5,600 tested, 14% active;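 active = mean signal decrease across replicates above about 35% based on untreated-well scatter, with enough replicates individually passing, limit read from the data; inconclusive = no rule stated though some were filed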;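 also: 0% = median of neutral control wells and 100% = median of positive control wells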
NIH3T3 tox 2 = cytotoxicity in mouse NIH/3T3 fibroblasts; NIH/3T3 viability, CellTiter-Glo ATP luminescence, 90 h; inhibition, % at 24.9 µM; 5,600 tested, 56% active; shares compounds with T cruzi growth-1;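 active = mean loss of cell viability signal at or above a set limit, and enough replicates individually reaching it; inconclusive = meets only the mean limit or only the replicate share; inactive = meets neither condition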;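 also: 0% = median of neutral control wells and 100% = median of positive control wells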
An asterisk follows results filed as active; ! = a repeat was not active. Shown are actives, neighbours in structure and some others; about 5.8% of the full set was active somewhere.

Screening OC[C@@H]1[C@@H](c2ccc(/C=C/c3ccccc3)cc2)[C@H]2CN(Cc3ccncc3)CCCCN12 returned KDM4C inh 4, T cruzi growth-1 97*, Pf Dd2 growth -61, T cruzi growth-2 105*, T cruzi growth-3 51, NIH3T3 tox 46* and NIH3T3 tox 2 102*.
Cc1ccc(S(=O)(=O)N(C)C[C@H]2OCCCC[C@H](C)Oc3ccc(NS(=O)(=O)c4ccc(Cl)cc4)cc3C(=O)N([C@@H](C)CO)C[C@@H]2C)cc1 was read as KDM4C inh 1, T cruzi growth-1 93*, Pf Dd2 growth -59, IDH1 mut inh 2, T cruzi growth-2 109*, T cruzi growth-3 107*, NIH3T3 tox -31 and NIH3T3 tox 2 -29.
Screening C[C@@H]1CN([C@H](C)CO)C(=O)c2cc(NS(=O)(=O)c3cn(C)cn3)ccc2O[C@@H](C)CCCCO[C@@H]1CN(C)C returned KDM4C inh 0, T cruzi growth-1 7, Pf Dd2 growth -21 and IDH1 mut inh 1.
`O=C(C[C@H]1C[C@H]2c3cc(NS(=O)(=O)c4ccc(F)cc4)ccc3O[C@H]2[C@H](CO)O1)NCc1ccccc1` gave KDM4C inh -4, T cruzi growth-1 -31, Pf Dd2 growth -44 and IDH1 mut inh 0.
C[C@H](CO)N1C[C@H](C)[C@H](CN(C)S(=O)(=O)c2cccs2)Oc2ncc(C#Cc3ccccc3)cc2C1=O was read as KDM4C inh -6, T cruzi growth-1 119*!, Pf Dd2 growth -42, IDH1 mut inh -1, T cruzi growth-2 109*, T cruzi growth-3 67, NIH3T3 tox 24 and NIH3T3 tox 2 16.
For CC(C)NC(=O)N1CCCCN2[C@H](CO)[C@H](c3ccc(C#Cc4ccccc4F)cc3)[C@H]2C1 the results were KDM4C inh -2, T cruzi growth-1 109*, Pf Dd2 growth -33, T cruzi growth-2 104*, T cruzi growth-3 107*, NIH3T3 tox 31 and NIH3T3 tox 2 103*.
C[C@H]1CN([C@@H](C)CO)C(=O)Cc2cc(NC(=O)C3CCCCC3)ccc2O[C@H]1CN(C)C(=O)Nc1ccccc1 was read as KDM4C inh 0, T cruzi growth-1 51, Pf Dd2 growth -3 and IDH1 mut inh 3.
`COc1ccc(S(=O)(=O)N(C)C[C@H]2Oc3cc(-c4ccccc4OC)ccc3S(=O)(=O)N([C@H](C)CO)C[C@H]2C)cc1` gave KDM4C inh -3, T cruzi growth-1 123*, Pf Dd2 growth -62, IDH1 mut inh 2, T cruzi growth-2 99*, T cruzi growth-3 58, NIH3T3 tox 21 and NIH3T3 tox 2 37*.
For O=S(=O)(c1cccs1)N1CCCCN2[C@H](CO)[C@H](c3ccc(-c4ccccc4)cc3)[C@@H]2C1 the results were KDM4C inh -2, T cruzi growth-1 inconclusive, Pf Dd2 growth 46, T cruzi growth-2 107*, T cruzi growth-3 81, NIH3T3 tox 15 and NIH3T3 tox 2 2.
COc1ccc(NC(=O)N(C)C[C@H]2Oc3cc(C#CCC(C)C)ccc3S(=O)(=O)N([C@@H](C)CO)C[C@@H]2C)cc1 was read as KDM4C inh 1, T cruzi growth-1 95*, Pf Dd2 growth -38, IDH1 mut inh 0, T cruzi growth-2 106*, T cruzi growth-3 61, NIH3T3 tox 13 and NIH3T3 tox 2 89*.
For O=C(N[C@@H]1CC[C@@H](CCNS(=O)(=O)Cc2ccccc2)O[C@H]1CO)c1ccccc1F the results were KDM4C inh 0, T cruzi growth-1 2, Pf Dd2 growth -6 and IDH1 mut inh 0.
Screening CC(C)(C)S(=O)N1Cc2cc(C(=O)NCCCN3CCOCC3)nc(-c3cccc(C#CCC4CCCC4)c3)c2[C@@H]1CCO (stereo partly specified) returned KDM4C inh -2, T cruzi growth-1 inconclusive, Pf Dd2 growth -74, IDH1 mut inh -1, T cruzi growth-2 100*, T cruzi growth-3 82, NIH3T3 tox 42* and NIH3T3 tox 2 105*.
For CCC(=O)N1CC[C@H]2[C@@H]1c1cc(C#Cc3ccccc3OC)ccc1N(C)[C@H]2CO the results were KDM4C inh 0, T cruzi growth-1 99*, Pf Dd2 growth -35, T cruzi growth-2 110*, T cruzi growth-3 76, NIH3T3 tox 22 and NIH3T3 tox 2 -7.
For N#C[C@@H]1[C@H](c2ccc(C#CC3CCCCC3)cc2)[C@H](CO)N1C(=O)Cc1ccccn1 the results were KDM4C inh 0, T cruzi growth-1 98*, Pf Dd2 growth -39, T cruzi growth-2 92, T cruzi growth-3 112*, NIH3T3 tox 17 and NIH3T3 tox 2 28.
C[C@@H]1CCCCO[C@H](CN(C)S(=O)(=O)c2ccc(Cl)cc2)[C@@H](C)CN([C@@H](C)CO)C(=O)c2cc(NC(=O)NC3CCCCC3)ccc2O1 was read as KDM4C inh 0, T cruzi growth-1 101*, T cruzi growth-2 105*, T cruzi growth-3 84, NIH3T3 tox 17 and NIH3T3 tox 2 33*.
For O=C(NCCCn1ccnc1)c1ccccc1I the results were IDH1 mut inh 14.
COc1cccc(C#Cc2ccc([C@@H]3[C@H](C#N)N(C(=O)C4CCC4)[C@H]3CO)cc2)c1 was read as KDM4C inh 0, T cruzi growth-1 89 and Pf Dd2 growth -50.
`C[C@H](O)C#Cc1ccc([C@H]2[C@H]3CN(C(=O)c4cccc(F)c4)CCCCN3[C@H]2CO)cc1` gave KDM4C inh 0, T cruzi growth-1 102*, Pf Dd2 growth 27, T cruzi growth-2 inconclusive, T cruzi growth-3 23, NIH3T3 tox 11 and NIH3T3 tox 2 28*.
Screening CC(=O)Nc1ccc2c(c1)C(=O)N(C)[C@@H]1CC[C@@H](CC(=O)Nc3cn(C)nc3C)O[C@@H]1CO2 returned KDM4C inh 3, T cruzi growth-1 32 and Pf Dd2 growth 8.
`O=C(c1cccnc1)N1CC[C@H]2[C@H](CO)Nc3ccc(-c4ccccc4)cc3[C@H]21` gave KDM4C inh -1, T cruzi growth-1 63 and Pf Dd2 growth -26.
O=C(C[C@H]1CC[C@@H]2[C@H](COC[C@@H](O)CN2C(=O)Nc2ccc(Cl)c(Cl)c2)O1)NCc1ccc(Cl)cc1 was read as KDM4C inh 0, T cruzi growth-1 102*, Pf Dd2 growth 5, T cruzi growth-2 100*, T cruzi growth-3 -12, NIH3T3 tox 38* and NIH3T3 tox 2 56*.

Screens as filed in PubChem.
